Only some compounds are listed: those with a hit (about 3.5% of all), similar ones and a draw of the others.
MrgX1 PAM = allosterically activates human MrgX1 receptor signaling; Q96LB2; MrgX1-HEK293, Fluo-4 calcium flux, FDSS; hits give high values; B-score at 10 µM; hit rate 0.63% among 310,000; AID 588675;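 active = plate-corrected calcium response at least 3 library SD above typical, normal starting fluorescence, not activating the receptor alone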;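 also: compound read alongside a low EC10 to EC30 dose of BAM8-22 agonist; peak minus trough fluorescence over baseline measured at the second addition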
Target sequence (Q96LB2 whole entry, looked up): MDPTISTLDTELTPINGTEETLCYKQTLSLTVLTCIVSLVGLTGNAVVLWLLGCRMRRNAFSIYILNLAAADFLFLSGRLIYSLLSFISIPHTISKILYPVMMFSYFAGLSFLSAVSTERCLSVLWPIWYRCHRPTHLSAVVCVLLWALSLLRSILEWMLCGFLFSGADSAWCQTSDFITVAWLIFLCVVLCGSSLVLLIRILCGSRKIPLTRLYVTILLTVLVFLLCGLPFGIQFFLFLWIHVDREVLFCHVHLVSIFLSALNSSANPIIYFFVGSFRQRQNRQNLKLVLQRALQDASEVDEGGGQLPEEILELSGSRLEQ
MrgX1 ag = human MrgX1 receptor agonism, primary screen. B-score at 10 µM. AID 588627. MrgX1-HEK293 cells, Fluo-4 calcium fluorescence, agonist mode; hits give high values. hit rate 0.44% among 310,000;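 active = calcium response B-score plate-corrected fluorescence ratio at least 3 library SD, with starting fluorescence B-score inside 5 SD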
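Material – MrgX1-expressing HEK293 cells · Input – 15,000 cells seeded per well · Dosing – compound as first of three additions · Times – overnight seeding, then 1 h dark dye loading · Measured by – kinetic Fluo-4 NW fluorescence of intracellular calcium · Read-out – B-scored fluorescence response ratio · Benchmarks – positive and negative control wells on each plate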
RGS4 act = RGS4 potentiation or activation; HEK293 M3R/inducible RGS4, carbachol calcium flux Fluo4; hits give low values; AID 463111; B-score at 10 µM; hit rate 0.92% among 310,000;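 active = B-score of the integrated calcium signal more than 4 SD below the library mean, with starting fluorescence not abnormally high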;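 also: negative B-score means reduced calcium response which marks RGS4 activation or potentiation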
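Detection: kinetic calcium fluorescence imaging with Fluo4-AM dye, 2 µM / Material: HEK293 cells with stable M3R and inducible RGS4 / Schedule: recording 10 s baseline at 1 Hz, 100 s post-agonist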
RGS4 inh = inhibitors of human RGS4; HEK293 M3R/RGS4 inducible, Fluo-4 calcium flux; hits give high values; triggered by carbachol at its EC20; P49798; hit rate 0.45% among 310,000; B-score at 10 µM;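 active = B-score, a plate-corrected calcium signal, over three deviations above library mean, with baseline fluorescence within five deviations of library mean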;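 also: RGS4 expression induced by doxycycline in cells with stable M3 receptor; B-score is computed from the integrated fluorescence ratio over baseline after carbachol; higher B-score means a larger calcium signal and so more RGS4 inhibition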
Target sequence (P49798 whole entry, looked up): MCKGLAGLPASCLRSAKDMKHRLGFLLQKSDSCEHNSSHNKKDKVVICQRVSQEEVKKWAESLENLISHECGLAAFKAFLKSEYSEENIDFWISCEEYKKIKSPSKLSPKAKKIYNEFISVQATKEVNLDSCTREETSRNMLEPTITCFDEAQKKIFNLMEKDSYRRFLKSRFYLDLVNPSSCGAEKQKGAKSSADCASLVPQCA
MrgX1 antagonist = human MrgX1 receptor antagonism, primary screen. hit rate 1.3% among 310,000. Q96LB2. MRGX1-HEK293 calcium flux, Fluo-4, BAM8-22 antagonism; hits give low values. B-score at 10 µM;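 active = calcium-response B-score plate-corrected more than 3 library SD below zero, starting fluorescence within 5 deviations, no agonist response on first addition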;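 also: peak minus trough fluorescence over baseline after final BAM8-22 challenge near maximal dose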
MrgX1 ant reconf = confirmation of human MrgX1 receptor antagonists; shares compounds with MrgX1 antagonist; MrgX1-HEK293, BAM8-22 calcium flux, Fluo-4; hits give low values; remaining BAM8-22 calcium response % of control (hits give low values), % at 10 µM; hit rate 19% among 2,300;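 active = remaining agonist calcium response no higher than 100% minus 3 SD of agonist-only control wells, with starting fluorescence near control levels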;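 also: agonist BAM8-22 given at a near maximal EC90 to ECmax level; peak minus minimum fluorescence divided by baseline after agonist addition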
HEK293 Ca flux = activity in parental HEK293 cells lacking MrgX1. hit rate 2% among 4,000. shares compounds with MrgX1 antagonist. Fluo-4 calcium fluorescence, FDSS. fluorescence ratio F(max-min)/F0 at 10 µM;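 active = duplicate-averaged calcium fluorescence ratio at least three times the standard deviation of buffer wells, a nonspecific response in parental cells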
HEK293 Ca counter = counter-screen for MrgX1 allosteric activators: effect in parental HEK293 cells | shares compounds with MrgX1 antagonist | parental HEK293 calcium flux, Fluo-4 fluorescence ratio; hits give high values | fluorescence ratio F(max-min)/F0 at 10 µM | hit rate 0.4% among 4,000 | AID 624114;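 active = calcium fluorescence ratio, averaged over duplicates, at least 3 SD of the buffer-well ratio, meaning a nonspecific response in receptor-free cells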;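 also: untransfected parental HEK293 lacking MrgX1 used as counterscreen for MrgX1 allosteric activators; fluorescence change taken during the second addition on a kinetic imager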
HEK293 Ca cntr2 = counter-screen for MrgX1 activators: effect in parental HEK293 cells; shares compounds with MrgX1 antagonist; Fluo-4 calcium fluorescence (FDSS); hits give high values; fluorescence ratio F(max-min)/F0 at 10 µM; hit rate 8.7% among 4,000;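 active = calcium fluorescence ratio at least three times the spread of buffer wells, meaning a non-specific response in parental cells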
* marks the source's active call; other numbers are inactive results; i = inactive; · = not tested or not shown.

SMILES	MrgX1 PAM	MrgX1 ag	RGS4 act	RGS4 inh	MrgX1 antagonist	MrgX1 ant reconf	HEK293 Ca flux	HEK293 Ca counter	HEK293 Ca cntr2
Cc1ccccc1NS(=O)(=O)c1ccc2[nH]c(=O)[nH]c2c1	i	i	i	i	-5.6*	i	i	i	i
O=C1c2ccccc2OC2(C=Cc3ccccc3O2)N1Cc1ccccc1 (centres undefined)	i	i	i	i	-5*	i	i	i	i
CCOC(=O)C1CCCN(C(=O)CS(=O)(=O)Cc2ccccc2)C1 (centres undefined)	i	i	i	i	i	·	·	·	·
CN(C)S(=O)(=O)c1ccc(C(=O)Nc2ccc(S(=O)(=O)NC3=NCCCCC3)cc2)cc1	i	i	i	i	-7.5*	i	i	i	i
Cc1ccc(N(CC(=O)Nc2ccc(C)cn2)S(=O)(=O)c2c(C)nn(C)c2C)cc1	i	i	i	i	i	·	·	·	·
O=C(c1ccc2c(c1)OCO2)N1CCN(S(=O)(=O)c2ccc(Cl)cc2)CC1	i	i	i	i	-4.5*	i	i	i	i
Cc1cc(-c2nnc3n2CCCCC3)c(C)n1-c1ccccc1	i	i	i	i	-4.7*	i	i	i	i
Cc1cccc(NC(=O)C(=O)NCC2CCCN2S(=O)(=O)c2cccs2)c1C (centres undefined)	i	i	i	i	-5.5*	i	i	i	i
Cn1cc([C@@H]2C[C@H]3CN(Cc4cccc(Cl)c4)C(=O)[C@]34CCCN24)c2ccccc21	i	i	i	i	-5.2*	i	i	i	i
CNC(=S)N1N=C(c2ccc(Br)cc2)CC1c1ccc(Br)cc1 (centres undefined)	i	i	i	i	i	·	·	·	·
O=C(Nc1cccnc1)c1ccc(COc2ccccc2Br)cc1	i	i	i	i	-7.4*	i	i	i	i
Cc1c(C(=O)c2cccc(F)c2)c2ccccn2c1CCC#N	i	i	i	i	-10*	84%*	i	i	i
COc1ccccc1CNC(=O)C1CCN(S(=O)(=O)c2ccc3c(c2)CC(C)N3C(C)=O)CC1 (centres undefined)	i	i	i	i	i	·	·	·	·
COc1ccc(OC)c(NC(=O)c2cc(-c3cc(C)c(C)cc3O)n[nH]2)c1	i	i	i	i	i	·	·	·	·
O=C(NCCCCNC(=O)c1cccnc1Cl)c1cccnc1Cl	i	i	i	i	-4.8*	i	i	i	i
COC(=O)C(CC(=O)c1ccc(Br)cc1)n1nc(C)cc1C (centres undefined)	i	i	i	i	i	·	·	·	·
O=Cc1ccccc1OCCOc1ccccc1C=O	i	i	i	i	i	·	·	·	·
COc1ccc(CCN2CCCn3c2nc2c3c(=O)n(CC(C)C)c(=O)n2C)cc1OC	i	i	i	i	-6.1*	68%*	i	i	i
CC(C)CCn1cnc2c([nH]c3cccc(Cl)c32)c1=O	i	i	i	i	-5.8*	i	i	i	i
CN(C)c1ccc(/C=C(\NC(=O)c2ccccc2)C(=O)NCc2ccncc2)cc1	i	i	i	i	i	·	·	·	·
O=C(NCCO)/C(=C\c1ccc([N+](=O)[O-])o1)NC(=O)c1ccccc1	i	i	i	i	i	·	·	·	·
COc1ccc(N2CC(O)=C(c3nc(-c4ccc(F)cc4)cs3)C2=N)cc1OC	i	i	i	i	-6.8*	i	i	i	i
CN1CC(=O)N2C(c3ccc(Cl)cc3)c3[nH]c4ccccc4c3C[C@H]2C1=O (some centres undefined)	i	i	i	i	i	·	·	·	·
CCC(C)Sc1nc2c(cnn2-c2ccc(C)cc2)c(=O)[nH]1 (centres undefined)	i	i	i	i	i	·	·	·	·
COc1cccc(C2c3c(oc4ccc(F)cc4c3=O)C(=O)N2CCCN2CCOCC2)c1 (centres undefined)	i	i	i	i	i	·	·	·	·
SMILES	MrgX1 PAM	MrgX1 ag	RGS4 act	RGS4 inh	MrgX1 antagonist	MrgX1 ant reconf	HEK293 Ca flux	HEK293 Ca counter	HEK293 Ca cntr2
O=C(Nc1cccc(Br)c1)c1ccc(Cl)c(S(=O)(=O)N2CCOCC2)c1	i	i	i	i	-4.7*	80%*	i	i	i
COC(=O)C1C(=O)C(C(=O)c2ccc([N+](=O)[O-])cc2)C(=O)CC1(C)C (centres undefined)	i	i	i	i	i	·	·	·	·
O=C(NCC1CCCN1S(=O)(=O)c1cccs1)C(=O)Nc1ccccc1 (centres undefined)	i	i	i	i	i	·	·	·	·
O=C(O)Cn1cc(C(=O)c2ccco2)c2ccccc21	i	i	i	i	-7.9*	i	i	i	i
COc1ccc(C(=O)N/N=C/c2c(CO)cnc(C)c2O)cc1	i	i	i	i	i	·	·	·	·
Clc1ccccc1CN(Cc1ccco1)Cc1nnnn1C1CCCC1	i	i	i	i	i	·	·	·	·
COc1ccc(OC)c(CNS(=O)(=O)c2cn(C)cn2)c1	i	i	i	i	-4.5*	i	i	i	i
C=CCn1c(Cc2cccs2)nnc1SCC(=O)NC1CC1	i	i	i	i	-8.8*	i	i	i	i
O=C(O)c1cccc(NC(=S)NC(NC(=O)c2cccc([N+](=O)[O-])c2)C(Cl)(Cl)Cl)c1 (centres undefined)	i	i	i	i	i	·	·	·	·
COc1cccc(C(=O)COc2ccc3c(C)cc(=O)oc3c2)c1	i	i	i	i	-5.1*	83%*	i	i	i
CCOc1cc(S(=O)(=O)NCc2cccnc2)c(C)cc1C	i	i	i	i	-4.9*	i	i	i	i
Cc1ccc(OCC(=O)Nn2c(C)nc3ccccc3c2=O)c(C(C)C)c1	i	i	i	i	-11*	i	i	i	i
Cc1ccccc1CN(C)CCS(=O)(=O)c1cc(Cl)ccc1Cl	i	i	i	i	i	·	·	·	·

High-throughput results from PubChem.
